Laboratory results published in ChEMBL document CHEMBL2093137, “WHO-TDR NTD Screening”.
≈ marks a conversion by molar mass, not a printed value.

What was measured:
Brugia malayi = assay: WHO-TDR: Lymphatic Filariasis; assay type: functional; set-up: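 tested at 10 µM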
Procedure, shortened: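 Following previously published standard procedures, compounds were tested on whole Brugia malayi microfilariae, with reference drugs as positive controls. They came from a diverse Life Chemicals collection of 10,000 compounds filtered for drug-likeness and reactive groups. Results appear as percent inhibition and as IC50.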

Leishmania infantum = assay: WHO-TDR: Leishmaniasis; assay type: functional, organism-based, Mus musculus; details: Macrophage
Procedure, shortened: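 The screened collection came from Life Chemicals: 10,000 diverse compounds selected after filtering for drug-likeness and reactive groups. Each was tested in a whole-organism assay against Leishmania infantum MHOM/MA(BE)/67 amastigotes inside murine peritoneal macrophages, using previously published standard procedures and a reference drug as positive control. Results are IC50 values for antiparasitic potency.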

Plasmodium falciparum K1 = assay: WHO-TDR: Malaria; assay type: functional, organism-based, Homo sapiens; details: Erythrocyte
Procedure, shortened: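 This whole-organism screen covered 10,000 drug-likeness-filtered and reactive-group-filtered compounds from Life Chemicals. The target was the Plasmodium falciparum K1 strain in human red blood cells, and the readout was antiplasmodial IC50.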

[1] = test system: Trypanosoma brucei brucei; assay: WHO-TDR: Human African Trypanosomiasis (HAT); assay type: functional, organism-based; details: Squib-427
Procedure, shortened: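 Screening used a 10,000-compound diverse library supplied by Life Chemicals and filtered for drug-likeness and reactive groups. Whole bloodstream-form parasites of Trypanosoma brucei Squib 427 strain were assayed according to previously published standard procedures, with reference drugs as positive controls. The reported measure is IC50, reflecting antiparasitic potency.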

Trypanosoma cruzi = assay: WHO-TDR: Chagas disease; assay type: functional, organism-based, Homo sapiens; details: MRC5
Procedure, shortened: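 Whole-organism screen of a 10,000-compound diverse library from Life Chemicals, filtered for drug-likeness and reactive groups, against intracellular amastigotes of Trypanosoma cruzi Tulahuen CL2 beta-galactosidase strain grown in MRC-5SV2 human lung fibroblast host cells. The assay followed previously published standard procedures, with a reference drug as positive control. Antiparasitic potency is reported as IC50.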

Schistosoma mansoni = assay: WHO-TDR: Schistosomiasis; assay type: functional; set-up: concentration or dose not given beside the values
Procedure, shortened: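 Activity appears as percent inhibition and as IC50. The underlying screen tested a diverse library of 10,000 compounds, supplied by Life Chemicals, on whole larval and/or adult worms of the Puerto Rican strain of Schistosoma mansoni.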

Onchocerca lienalis = assay: WHO-TDR: Onchocerciasis; assay type: functional; set-up: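 at 12.5 µM on microfilariae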
Procedure, shortened: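 Following previously published standard procedures, with reference drugs as positive controls, a diverse Life Chemicals library was tested on whole Onchocerca ochengi or Onchocerca lienalis microfilariae. The library held 10,000 compounds filtered for drug-likeness and reactive groups. Activity is recorded both as percent inhibition and as IC50.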

[2] = WHO-TDR: Cytotoxicity; assay type: toxicity, cell-based; details: human, MRC5 cells

Row | Structure (SMILES) | IC50 (Leishmania infantum) [µg/mL] | IC50 (Plasmodium falciparum K1) [µg/mL] | IC50 [1] [µg/mL] | % Inhibition (Brugia malayi) [%] | IC50 (Trypanosoma cruzi) [µg/mL] | % Inhibition (Schistosoma mansoni) [%] | % Inhibition (Onchocerca lienalis) [%] | IC50 [2] [µg/mL]
1 | Cc1cccc(-c2nc(CCNC(=O)c3ccco3)cs2)c1 | 3.95 (≈ 12.7 µM) | 6.12 (≈ 19.6 µM) | 0.307 (≈ 0.983 µM) | 0 | 2.46 (≈ 7.87 µM) | 0 | 0 | 4.35 (≈ 13.9 µM)
2 | Oc1ccc(Br)cc1/C=N/Nc1ncnc2[nH]cnc12 | 3.24 (≈ 9.71 µM) | 3.68 (≈ 11 µM) | 0.341 (≈ 1.02 µM) | 50 | 0.193 (≈ 0.579 µM) | 0 | -1 | 0.364 (≈ 1.09 µM)
3 | COc1cccc(-n2ccnc2SCC(=O)Nc2ccccc2C(F)(F)F)c1 | > 12.2 | > 12.2 | 0.422 (≈ 1.04 µM) | 0 | > 12.2 | 0 | 0 | > 12.2
4 | CCNc1cc(C)nc(Nc2ccc(NC(=O)CC3CCCC3)cc2)n1 | 3.43 (≈ 9.71 µM) | 2.4 (≈ 6.79 µM) | 3.39 (≈ 9.6 µM) | – | 0.299 (≈ 0.846 µM) | 66.7 | -1 | 3.23 (≈ 9.13 µM)
5 | CCN(CC)c1cc(C)nc(Nc2ccc(NC(=O)c3ccc(Br)o3)cc2)n1 | 4.31 (≈ 9.71 µM) | 0.638 (≈ 1.44 µM) | 0.942 (≈ 2.12 µM) | – | 0.344 (≈ 0.774 µM) | 66.7 | -1 | 2.91 (≈ 6.54 µM)
6 | CCN(CC)c1cc(C)nc(Nc2ccc(NC(=O)c3cc4ccccc4oc3=O)cc2)n1 | > 13.3 | 0.412 (≈ 0.929 µM) | > 13.3 | – | > 13.3 | 50 | 6.7 | > 13.3
7 | CCNc1cc(C)nc(Nc2ccc(NS(=O)(=O)c3ccc4nc(C)sc4c3)cc2)n1 | > 13.6 | 1.18 (≈ 2.6 µM) | 4.31 (≈ 9.49 µM) | – | 0.404 (≈ 0.889 µM) | 58.3 | 33.4 | 0.543 (≈ 1.19 µM)
8 | CCCS(=O)(=O)Nc1ccc(Nc2nc(C)cc(N(C)C)n2)cc1 | > 10.5 | > 10.5 | > 10.5 | – | 0.335 (≈ 0.959 µM) | 0 | 0 | > 10.5
9 | CCN(CC)c1cc(C)nc(Nc2ccc(NS(=O)(=O)c3ccc(C)cc3C)cc2)n1 | 4.27 (≈ 9.71 µM) | 0.357 (≈ 0.812 µM) | 0.429 (≈ 0.976 µM) | – | 0.324 (≈ 0.737 µM) | 100 | -1 | 1.51 (≈ 3.43 µM)
10 | CCOC(=O)c1c(NC(=O)C(C)n2c(-n3nc(C)cc3C)nc(CC)cc2=O)sc2c1CCC2 (centres undefined) | 4.7 (≈ 9.71 µM) | 2.96 (≈ 6.11 µM) | 4.64 (≈ 9.6 µM) | – | 0.57 (≈ 1.18 µM) | 0 | 0 | > 14.5
11 | CCOC(=O)c1c(NC(=O)Cn2c(-n3nc(C)cc3C)nc(CC)cc2=O)sc2c1CCC2 | 4.56 (≈ 9.71 µM) | 4.68 (≈ 9.97 µM) | > 14.1 | – | 0.749 (≈ 1.6 µM) | 0 | 0 | > 14.1
12 | CCOC(=O)c1c(NC(=O)Cn2c(-n3nc(C)cc3C)nc(CC)cc2=O)sc2c1CCCCC2 | > 14.9 | 4.44 (≈ 8.93 µM) | > 14.9 | – | 0.724 (≈ 1.45 µM) | 0 | 0 | > 14.9
13 | COc1ccccc1NC(=O)Nc1nc(CC(=O)N2CCN(c3cccc(C(F)(F)F)c3)CC2)cs1 | > 15.6 | 4.27 (≈ 8.23 µM) | 3.43 (≈ 6.59 µM) | – | 0.93 (≈ 1.79 µM) | 0 | 0 | > 15.6
14 | CCS(=O)(=O)c1ccc(-c2cccc(NC(=O)c3cc(Cl)ccc3Cl)c2)nn1 | 4.24 (≈ 9.71 µM) | > 13.1 | > 13.1 | – | > 13.1 | 100 | 0 | > 13.1
15 | CCN(CC)c1ccc(NC(=O)Cc2csc(NC(=O)c3cc(OC)cc(OC)c3)n2)c(C)c1 | 4.69 (≈ 9.71 µM) | 4.28 (≈ 8.87 µM) | 0.493 (≈ 1.02 µM) | – | 1 (≈ 2.08 µM) | 0 | 20 | > 14.5
16 | CCc1ccccc1-n1c(C)cn2c3c(=O)n(CC(C)C)c(=O)n(C)c3nc12 | > 11.4 | 3.29 (≈ 8.68 µM) | 0.342 (≈ 0.901 µM) | 0 | > 11.4 | 0 | 20 | > 11.4
17 | O=C(CSc1ccc(-c2ccc(-n3cccn3)cc2)nn1)Nc1ccc2c(c1)OCO2 | 0.419 (≈ 0.971 µM) | > 12.9 | > 12.9 | 0 | > 12.9 | 0 | 13.3 | > 12.9
18 | CS(=O)(=O)NCC(c1ccco1)S(=O)(=O)c1ccc(Cl)cc1 (centres undefined) | > 10.9 | > 10.9 | 10.9 (≈ 30 µM) | 33.33 | 0.513 (≈ 1.41 µM) | 0 | 6.7 | > 10.9
19 | CCCCN(C)S(=O)(=O)c1ccc(C(=O)N2CCN(c3nc4c(C)ccc(C)c4s3)CC2)cc1 | 0.223 (≈ 0.446 µM) | > 15 | > 15 | 16.67 | > 15 | 0 | 13.3 | > 15
20 | CCCn1/c(=N/C(=O)C2=COCCO2)sc2c(C)ccc(OC)c21 | > 10.5 | 3.18 (≈ 9.13 µM) | > 10.5 | 0 | 0.89 (≈ 2.55 µM) | 0 | 20 | > 10.5
21 | COc1ccc(-c2ccc(NS(=O)(=O)c3ccc(Cl)s3)cc2)nn1 | 1.09 (≈ 2.85 µM) | > 11.5 | > 11.5 | 16.67 | > 11.5 | 0 | 0 | > 11.5

Second part, led by results:

Row | IC50 (Leishmania infantum) [µg/mL] | IC50 (Plasmodium falciparum K1) [µg/mL] | IC50 [1] [µg/mL] | Structure (SMILES) | % Inhibition (Brugia malayi) [%] | IC50 (Trypanosoma cruzi) [µg/mL] | % Inhibition (Schistosoma mansoni) [%] | % Inhibition (Onchocerca lienalis) [%] | IC50 [2] [µg/mL]
22 | 0.466 (≈ 1.05 µM) | 3.42 (≈ 7.7 µM) | 2 (≈ 4.51 µM) | CN(C)CCCN(C(=O)CCSc1ccccc1)c1nc2cc3c(cc2s1)OCO3 | – | 0.416 (≈ 0.938 µM) | 0 | 0 | 3.54 (≈ 7.97 µM)
23 | 5.04 (≈ 10.4 µM) | 2.42 (≈ 5.02 µM) | 5.04 (≈ 10.4 µM) | CN(C)CCCN(C(=O)c1ccc(Br)s1)c1nc2cc3c(cc2s1)OCCO3 | – | 0.933 (≈ 1.93 µM) | 0 | 6.7 | 3.06 (≈ 6.35 µM)
24 | 4.54 (≈ 10.5 µM) | 0.398 (≈ 0.923 µM) | 0.352 (≈ 0.817 µM) | CN(C)CCCN(C(=O)c1nc2ccccc2s1)c1nc2c(Cl)cccc2s1 | – | 0.239 (≈ 0.555 µM) | 33.3 | 0 | 0.526 (≈ 1.22 µM)
25 | 4.16 (≈ 10.6 µM) | 0.848 (≈ 2.16 µM) | 0.237 (≈ 0.605 µM) | CN(C)CCCN(C(=O)c1ccccc1F)c1nc2c(Cl)cccc2s1 | – | 4.41 (≈ 11.3 µM) | 0 | 13.3 | 3.81 (≈ 9.73 µM)
26 | 0.451 (≈ 1.05 µM) | 1.72 (≈ 4.01 µM) | 4.51 (≈ 10.5 µM) | CN(C)CCCN(C(=O)CCOc1ccccc1)c1nc2cc3c(cc2s1)OCO3 | – | 0.433 (≈ 1.01 µM) | 75 | 0 | 3.34 (≈ 7.81 µM)
27 | 1.96 (≈ 4.4 µM) | > 13.4 | > 13.4 | O=C(COc1ccccc1)Oc1ccc2nc(N3CCN(c4ccccc4)CC3)sc2c1 | 0 | 9.76 (≈ 21.9 µM) | 0 | 0 | > 13.4
28 | 0.39 (≈ 1.07 µM) | 1.74 (≈ 4.76 µM) | 0.35 (≈ 0.958 µM) | CN(C)CCCN(C(=O)/C=C/c1ccccc1)c1nc2ccccc2s1 | 0 | 0.406 (≈ 1.11 µM) | 100 | 25.05 | 3.81 (≈ 10.4 µM)
29 | > 13.8 | 5.41 (≈ 12.8 µM) | 4.37 (≈ 10.3 µM) | CN(C)CCCN(C(=O)c1ccc(Br)s1)c1nc2ccccc2s1 | 0 | 0.791 (≈ 1.86 µM) | 0 | 11.35 | > 13.8
30 | 4.32 (≈ 9.71 µM) | > 13.3 | > 13.3 | O=C(COc1ccc(Cl)cc1Cl)N(Cc1ccccn1)c1nc2ccccc2s1 | 0 | 0.863 (≈ 1.94 µM) | 0 | 0 | > 13.3
31 | 3.7 (≈ 9.71 µM) | 7.58 (≈ 19.9 µM) | > 11.4 | O=C(c1c(F)cccc1F)N(Cc1ccccn1)c1nc2ccccc2s1 | 0 | 0.546 (≈ 1.43 µM) | 0 | 4.601 | 2.13 (≈ 5.58 µM)
32 | > 12.2 | 11.3 (≈ 28 µM) | > 12.2 | O=C(CCSc1ccccc1)N(Cc1ccccn1)c1nc2ccccc2s1 | 0 | 0.466 (≈ 1.15 µM) | 0 | 11.35 | > 12.2
